# Source: ChEMBL document CHEMBL1250480, “Design, synthesis and qualitative structure-activity evaluations of novel hexahydropyrano[3,2-c][1,2]diazepin-3(4H)-one and tetrahydropyrano[3,2-b]pyrrol-2(1H)-one derivatives as anticancer agents” (Eur J Med Chem, 2010)
# How the values were obtained:
# Assay type in all cases: functional, cell-based
# HCT-116 = assay: Cytotoxicity against human HCT116 cells after 48 hrs by SRB assay; conditions: HCT-116, 48 h
# How it was run: (§1)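 Cells grown in RPMI-1640 with 10% FBS and antibiotics at 37 °C, 5% CO2. Agents from fresh 1 mg/ml DMSO stocks were diluted in medium and applied for 48 h at 37 °C in triplicate wells. Cells were fixed with cold 50% TCA, stained with 0.4% SRB, and the dye solubilized in 10 mM Tris pH 10.5 before reading A570. IC50 is the concentration giving 50% reduction in net protein increase versus untreated cells, after blank correction. Values are the mean ± SEM of at least two independent runs.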
# DU-145 = assay: Cytotoxicity against human DU145 cells after 48 hrs by SRB assay; conditions: DU-145, 48 h; how it was run: as §1
# SK-BR-3 = assay: Cytotoxicity against human SK-BR-3 cells after 48 hrs by SRB assay; conditions: SK-BR-3, 48 h; how it was run: as §1
# SK-N-SH = assay: Cytotoxicity against human SK-N-SH cells after 48 hrs by SRB assay; how it was run: as §1
# A549 = assay: Cytotoxicity against human A549 cells after 48 hrs by SRB assay; conditions: A549, 48 h; how it was run: as §1
structure (smiles),measurement,setting,value
COc1cc(OC)cc(N2C(=O)C[C@]3(c4ccccc4)O[C@H](OC)CC=C23)c1,IC50,HCT-116,6.1 µM
same,IC50,DU-145,6.1 µM
same,IC50,SK-BR-3,1.1 µM
same,IC50,SK-N-SH,7.2 µM
same,IC50,A549,4.11 µM
COc1ccc(N2NC3=CC[C@@H](OC)O[C@@]3(c3ccccc3)CCC2=O)cc1,IC50,HCT-116,3.1 µM
same,IC50,DU-145,4.1 µM
same,IC50,SK-BR-3,2.4 µM
same,IC50,SK-N-SH,4.6 µM
same,IC50,A549,5.1 µM
CO[C@@H]1CC=C2N(c3cc(Cl)cc(Cl)c3)C(=O)C[C@]2(c2ccccc2)O1,IC50,HCT-116,11.2 µM
same,IC50,DU-145,8.17 µM
same,IC50,SK-BR-3,6.54 µM
same,IC50,SK-N-SH,9.67 µM
same,IC50,A549,7.53 µM
CO[C@@H]1CC=C2N(c3ccc([N+](=O)[O-])cc3)C(=O)C[C@]2(c2ccccc2)O1,IC50,HCT-116,8 µM
same,IC50,DU-145,8.1 µM
same,IC50,SK-BR-3,6.3 µM
same,IC50,SK-N-SH,9.4 µM
same,IC50,A549,7.15 µM
CO[C@@H]1CC=C2N(c3ccccn3)C(=O)C[C@]2(c2ccccc2)O1,IC50,HCT-116,7.3 µM
same,IC50,DU-145,8.3 µM
same,IC50,SK-BR-3,1.1 µM
same,IC50,SK-N-SH,5.1 µM
same,IC50,A549,6.11 µM
CO[C@@H]1CC=C2N(c3ccc4[nH]ccc4c3)C(=O)C[C@]2(c2ccccc2)O1,IC50,HCT-116,5.3 µM
same,IC50,DU-145,4.1 µM
same,IC50,SK-BR-3,1.3 µM
same,IC50,SK-N-SH,4.4 µM
same,IC50,A549,5.1 µM
CO[C@@H]1CC=C2NN(c3cc(Cl)cc(Cl)c3)C(=O)CC[C@]2(c2ccccc2)O1,IC50,HCT-116,6.52 µM
same,IC50,DU-145,8.46 µM
same,IC50,SK-BR-3,6.35 µM
same,IC50,SK-N-SH,7.11 µM
same,IC50,A549,6.13 µM
CO[C@@H]1CC=C2N(c3c[nH]c4ccccc34)C(=O)C[C@]2(c2ccccc2)O1,IC50,HCT-116,7.13 µM
same,IC50,DU-145,7.33 µM
same,IC50,SK-BR-3,2.3 µM
same,IC50,SK-N-SH,8.2 µM
same,IC50,A549,5.2 µM
CO[C@@H]1CC=C2N(c3ccc(C)cc3)C(=O)C[C@]2(c2ccccc2)O1,IC50,HCT-116,4.3 µM
same,IC50,DU-145,4.4 µM
same,IC50,SK-BR-3,1.1 µM
same,IC50,SK-N-SH,3.5 µM
same,IC50,A549,3.92 µM
CO[C@@H]1CC=C2NN(c3c[nH]c4ccccc34)C(=O)CC[C@]2(c2ccccc2)O1,IC50,HCT-116,1.1 µM
same,IC50,DU-145,1.13 µM
same,IC50,SK-BR-3,1.2 µM
same,IC50,SK-N-SH,1 µM
same,IC50,A549,1.11 µM
CO[C@@H]1CC=C2NN(c3ccccn3)C(=O)CC[C@]2(c2ccccc2)O1,IC50,HCT-116,1.4 µM
same,IC50,DU-145,1.29 µM
same,IC50,SK-BR-3,1.12 µM
same,IC50,SK-N-SH,2.1 µM
same,IC50,A549,1.48 µM
CO[C@@H]1CC=C2NN(c3ccc(C)cc3)C(=O)CC[C@]2(c2ccccc2)O1,IC50,HCT-116,2.5 µM
same,IC50,DU-145,2.2 µM
same,IC50,SK-BR-3,2.7 µM
same,IC50,SK-N-SH,1.7 µM
same,IC50,A549,3.17 µM
CO[C@@H]1CC=C2NN(c3ccc([N+](=O)[O-])cc3)C(=O)CC[C@]2(c2ccccc2)O1,IC50,HCT-116,8.7 µM
same,IC50,DU-145,9.2 µM
same,IC50,SK-BR-3,7.7 µM
same,IC50,SK-N-SH,7.3 µM
same,IC50,A549,9.49 µM
COc1cc(OC)cc(N2NC3=CC[C@@H](OC)O[C@@]3(c3ccccc3)CCC2=O)c1,IC50,HCT-116,2.1 µM
same,IC50,DU-145,2.4 µM
same,IC50,SK-BR-3,1.2 µM
same,IC50,SK-N-SH,3.2 µM
same,IC50,A549,2.9 µM
